# Screening data (PubChem)
# MEX-5 binding = C. elegans MEX-5 TCR-2 RNA binding activity; Q9XUB2; MEX-5/FITC-TCR2 RNA binding, fluorescence polarization; active compounds read low; activity score (negative = inhibition of binding), % at 10 µM; 0.38% of 300,000 active;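 active = inhibition past about -25% in most replicates, and total fluorescence under double the plate's negative control median, limit read from the data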;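 also: 0% = DMSO and -100% = 5 µM competing unlabeled TCR2 RNA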
# Target sequence (Q9XUB2 whole entry, looked up): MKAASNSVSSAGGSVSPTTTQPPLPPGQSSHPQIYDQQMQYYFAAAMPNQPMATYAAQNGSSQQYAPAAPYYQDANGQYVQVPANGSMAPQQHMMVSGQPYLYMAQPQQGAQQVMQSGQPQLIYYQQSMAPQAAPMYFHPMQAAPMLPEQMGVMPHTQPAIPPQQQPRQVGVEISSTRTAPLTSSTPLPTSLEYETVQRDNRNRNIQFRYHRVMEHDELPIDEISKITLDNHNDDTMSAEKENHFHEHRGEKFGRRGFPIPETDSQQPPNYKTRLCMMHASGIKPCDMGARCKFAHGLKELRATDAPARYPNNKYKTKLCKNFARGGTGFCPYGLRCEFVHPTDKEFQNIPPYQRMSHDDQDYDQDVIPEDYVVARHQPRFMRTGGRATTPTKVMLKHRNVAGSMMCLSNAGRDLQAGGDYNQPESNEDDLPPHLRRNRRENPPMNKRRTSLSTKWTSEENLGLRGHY
# ZTA counter = blocks Epstein-Barr virus ZTA, an EBNA-1 counter-screen; P03206; ZTA-DNA binding, fluorescence polarization; inhibition, % at 11 µM; 0.15% of 320,000 active; AID 2234; in the data active = inhibition above about 33%
# HCV NS3 hel inh = inhibitors of Hepatitis C virus NS3 helicase | inhibition, % at 10.9 µM | NS3 helicase DNA unwinding, Cy5 molecular beacon fluorescence | AID 1800 | 0.56% of 290,000 active;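 active = inhibition above the mean of all tested compounds plus 3 SD, set per campaign, cut at about 35% in these data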;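 also: 0% = DMSO wells and 100% = thioflavine S control wells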
#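 Control set: DMSO versus 110 µM thioflavine S; Material: NS3 helicase fragment of HCV; Measured by: Cy5 fluorescence at 0 and 60 min, beacon hairpin quenching; Read-out basis: percent inhibition from t60/t0 fluorescence ratio; Times: reaction time 60 min, 25 °C; Repeats: single replicate; Compound dosing: single dose, 10.9 µM nominal final, DMSO 0.8% final.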
# EBV gp42 block = inhibitors of Epstein-Barr virus glycoprotein 42; Q1HVG2; Fluorescence polarization binding assay, mP read-out; inhibition, % (tested at 21.74 µM); 0.42% of 220,000 active; AID 1085; in the data active = inhibition above about 50%
# HCV core dimer = blocks dimerization of HCV core protein. TR-FRET GST/Flag-core106 dimerization, 1536-well. inhibition, % at 5 µM. 0.33% of 300,000 active;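 active = inhibition above the mean of all tested compounds plus 3 SD, set per screening campaign, cut at about 45% in these data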
#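 Assay system – GST-tagged and Flag-tagged HCV core protein residues 1-106 · Quantity – core106 proteins, GST 13.5 nM and Flag 17 nM · Benchmarks – unlabelled core106 and no-GST-core106 wells · Read-out basis – percent inhibition of core106 dimerization signal · Detection – time-resolved FRET, ex 340 nm, em 617 and 671 nm · Schedule – 4 h at 22.5 °C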
# EBNA-1 inh = blocks EBNA-1 binding to DNA; EBNA-1 DNA binding, fluorescence polarization; inhibition, % at 14.8 µM; 0.34% of 300,000 active; in the data active = inhibition above about 28%
# NS3 hel confirm = HCV NS3 helicase inhibition, confirmation assay | shares compounds with HCV NS3 hel inh | NS3 helicase DNA unwinding, Cy5 molecular beacon fluorescence | inhibition, % at 10.9 µM | 31% of 1,600 active | AID 1943;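 active = inhibition above the mean of all tested compounds plus 3 SD, cutoff set per campaign, cut at about 36% in these data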
# FID counter trip = displaces DNA intercalator in HCV helicase counter-screen. shares compounds with HCV NS3 hel inh. DNA fluorescent intercalator displacement, fluorescence. AID 1945. 4% of 1,600 active. inhibition, % at 7.9 µM; in the data active = inhibition above about 37%;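 also: 0% = vehicle and 100% = reference compound; higher means more displacement of ethidium bromide from the DNA hairpin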
# DNA FID DR = DNA intercalator displacement in dose response; shares compounds with HCV NS3 hel inh; fluorescent intercalator displacement from DNA, fluorescence; IC50, µM; 120 tested, under 10 active; AID 2172; call rule not given here
# * marks the source's active call; other numbers are inactive results; ? = inconclusive; . = no result given; + = active, no number. Shown are actives, neighbours in structure and some others; about 1.7% of the full set was active somewhere.
SMILES,MEX-5 binding,ZTA counter,HCV NS3 hel inh,EBV gp42 block,HCV core dimer,EBNA-1 inh,NS3 hel confirm,FID counter trip,others
COc1ccccc1N1N=C(C(=O)c2ccccc2)C2C(=O)N(c3ccc(Br)cc3)C(=O)C21 (stereo unspecified),?,1,8,17,2,0,.,.,
O=C(O)CCCN1C(=O)/C(=C/C=C/c2ccco2)SC1=S,-17,88*,73*,-29,75*,45*,76*,4,
O=C(NCc1ccccc1)c1ccc2nccnc2c1,1,0,-6,-15,-1,0,.,.,
CCN1C(=O)[C@H]2[C@@H](c3ccc(-c4cc(C(C)=O)cs4)cc3)N3CCCC[C@@]3(C(=O)OC)[C@H]2C1=O,.,13,.,.,-29,0,.,.,
CCOC(=O)N1CCN(C(=O)/C(=C/c2ccc(Br)cc2)NC(=O)c2ccc(OC)cc2)CC1,.,10,-3,30,-4,8,.,.,
O=C(O)c1cc(N/N=C/C=C/c2ccccc2[N+](=O)[O-])ccc1Cl,-2,8,43*,-9,-5,12,52*,-3,
Cc1ccn(CCNC(=O)C2CCC(=O)N(Cc3ccc(Cl)cc3)C2)n1 (stereo unspecified),1,-7,0,.,-8,-11,.,.,
O=C1/C(=C\c2ccco2)SC(=S)N1C1CCCCC1,-3,-10,39*,.,12,2,51*,18,
CCC[N+]1(CC#CC(O)(c2ccccc2)C2CCCCC2)CCCCC1 (stereo unspecified),-1,3,-17,-30,-1,-12,.,.,
O=C(NCCO)Nc1ccc2nc(-c3ccco3)c(-c3ccco3)nc2c1,.,42*,57*,49,76*,23,67*,38*,
O=S(=O)(NC1CCCCC1)c1ccc(Cl)s1,1,6,52*,-28,-6,-12,0,6,
CCCCN1CC(=O)N2[C@H]3c4ccccc4OC[C@@H]3[C@H](c3ccccc3)[C@]2(C)C1=O,.,-17,.,.,.,.,.,.,
O=C(Nc1cccc(NC(=O)c2ccccc2Cl)c1)c1ccc(F)cc1,-1,-8,-3,.,4,3,.,.,
COc1cc(/C=C2\C(=O)ON=C2c2ccccc2)cc(Br)c1O,44,13,38*,.,6,1,32,1,
C[C@H](NC(=O)c1nc[nH]c1C(=O)N[C@@H](CCCCNC(=O)OC(C)(C)C)C(=O)OC(C)(C)C)c1ccccc1,0,5,.,-12,7,-4,.,.,
Cc1ccc(C(=O)N/C(=C/c2ccco2)C(=O)NCc2ccco2)cc1,-2,2,37*,.,-7,-6,1,9,
Cn1cccc1CC(=O)NNC(=S)Nc1ccccc1Cl,-1,0,46*,6,14,-2,-9,13,
CCOC(=O)c1c(NC(=O)C2C3CCC(O3)C2C(=O)O)sc(C)c1-c1ccc(F)cc1 (stereo unspecified),3,-11,55*,-13,8,-3,61*,-12,
O=C(CN1C(=O)NC(Cc2ccccc2)C1=O)Nc1ccc(F)c(Cl)c1 (stereo unspecified),.,-3,.,.,.,.,.,.,
O=C(Nc1ccc([N+](=O)[O-])cc1Cl)c1cc(Cl)ccc1O,.,-3,.,.,-9,1,.,.,
COc1cc(-c2onc3ccc(Br)cc23)cc(OC)c1OC,2,-4,9,9,-4,-4,.,.,
O=[N+]([O-])c1cc2oc3c(c2c(C=NCc2ccccc2)c1O)CCCC3,-3,3,51*,-71,17,7,75*,69*,
COc1cc(/C=c2\sc3nc(-c4ccncc4)nn3c2=O)ccc1OC(C)=O,.,.,6,37,.,.,.,.,
CCOc1ccc(/C=C/C(=O)c2cc(Br)ccc(=O)c2O)cc1,.,15,59*,0,3,2,77*,5,DNA FID DR=>79
COC(=O)c1ccccc1-c1ccc(/C=N/NC(=O)c2cc3ccccc3o2)o1,-1,-5,38*,8,1,4,-5,-26,
SMILES,MEX-5 binding,ZTA counter,HCV NS3 hel inh,EBV gp42 block,HCV core dimer,EBNA-1 inh,NS3 hel confirm,FID counter trip,others
CCC(C)n1c(=O)c2sccc2n2c(CCCC(=O)N3CCC(C(N)=O)CC3)nnc12 (stereo unspecified),-3,-3,-3,.,8,-4,.,.,
COc1cccc(C(=O)N/N=C/c2ccc(OC)c(COc3ccccc3C(N)=O)c2)c1,-1,-12,43*,.,2,3,-12,-41,
C#CCOCCOCCOCCNc1nc(N2CCOCC2)nc(N2CCN(C(=O)CCCCCCCCCCNC(=O)[C@@H](CCSC)n3cc(CCO)nn3)CC2)n1,.,-20,.,.,1,-2,.,.,
CN(C)CC/C=C1\c2ccccc2Sc2ccc(Cl)cc21,-3,2,-81,-4,-8,-2,.,.,
CCCOc1ccc(/C=c2\sc3nc(-c4ccco4)nn3c2=O)cc1OCC,-67*,-1,42*,36,10,-6,-12,-2,
O=C(COC(=O)c1c2c(nc3ccccc13)CCCC2)c1cccs1,0,-9,41*,-15,-5,2,-6,-20,
CCOc1ccccc1NC(=O)C(=O)CC(=O)c1ccc(OC)cc1,3,-13,37*,.,-38,-8,-33,-1,
COC(=O)/C(=C(O)\C=C\c1ccccc1[N+](=O)[O-])c1nc2ccccc2[nH]1,0,0,-2,.,9,-18,.,.,
CCOc1ncccc1C(=O)Nc1ccc2nc(C)sc2c1,6,7,4,.,6,5,.,.,
Cc1ccc(CNC(=O)c2ccc3c(=O)c(O)c(-c4ccc(C)cc4)[nH]c3c2)cc1,-1,-3,.,-16,8,3,.,.,
O=C1/C(=C\c2ccccn2)SC(=S)N1c1ccc(S(=O)(=O)Nc2nccs2)cc1,-2,-7,36*,-17,15,3,-17,25,
CCOC(=O)c1ccc(N(C(=O)CNC(=O)c2ccco2)C(C(=O)NCC2CCCO2)c2ccc(OC)c(OC)c2)cc1 (stereo unspecified),0,5,51*,.,8,15,-10,-53,
O=C1S/C(=C\C=C\c2ccco2)C(=O)N1c1ccccc1,-1,15,49*,-14,30,8,45*,34,
CC1CCC2(CC1)NC(=O)N(CC(=O)N1CCN(c3ccccc3)CC1)C2=O (stereo unspecified),.,-9,.,.,.,.,.,.,
COc1ccc(N(CC(=O)NCc2ccccc2OC)S(=O)(=O)c2ccccc2)cc1,-3,5,-14,.,-1,-10,.,.,
CC(=O)Nc1cccc(C(=O)NC2CCCc3c2cnn3-c2cc(C)cc(C)c2)c1 (stereo unspecified),0,-9,-11,.,-3,-4,.,.,
O=C(O)c1ccccc1N1C(=O)C2C3c4ccccc4C(Br)(c4ccccc43)C2C1=O (stereo unspecified),-1,-1,40*,-2,2,-2,42*,-21,
COc1ccc2c(C(=O)c3ccc(C)cc3)n(Cc3ccc(C(N)=O)cc3)[n+]([O-])c2c1,.,3,.,.,-60,11,.,.,
Cc1cnc(C(=O)Nc2ccc(S(=O)(=O)NCC(C)C)cc2)cn1,-1,-8,3,-2,-2,4,.,.,
